Assay [1] deals with Mycobacterium avium. The assay can be described thus: Antimycobacterial activity against INH/RIF/OFX resistant Mycobacterium avium 330/88 after 21 days. The conditions noted are these: 330/88, 504 h. The class given is functional.
In assay [2] the test system is Mycobacterium kansasii. The assay can be described thus: Antimycobacterial activity against Mycobacterium kansasii 6509/96 after 14 days. The class given is functional. The conditions noted are these: 6509/96, 336 h.
The test system of assay [3] is Mycobacterium kansasii. Briefly: Antimycobacterial activity against Mycobacterium kansasii 6509/96 after 21 days. The class given is functional. As to conditions: 6509/96, 504 h.
The subject of assay [4] is Mycobacterium tuberculosis. Briefly: Antimycobacterial activity against Mycobacterium tuberculosis H37Rv after 21 days. As to conditions: 504 h. The class given is functional.
The subject of assay [5] is Mycobacterium avium. Briefly: Antimycobacterial activity against INH/RIF/OFX resistant Mycobacterium avium 330/88 after 14 days. Format: functional. The conditions noted are these: 330/88, 336 h.
The test system of assay [6] is Mycobacterium kansasii. Briefly: Antimycobacterial activity against Mycobacterium kansasii 6509/96 after 7 days. Format: functional. The conditions noted are these: 6509/96, 168 h.
Assay [7] deals with Mycobacterium kansasii. The assay can be described thus: Antimycobacterial activity against Mycobacterium kansasii 235/80 after 21 days. Format: functional. The conditions noted are these: 235/80, 504 h.
In assay [8] the test system is Mycobacterium kansasii. The assay can be described thus: Antimycobacterial activity against Mycobacterium kansasii 235/80 after 7 days. The class given is functional. The conditions noted are these: 235/80, 168 h.
Assay [9] has as its system Mycobacterium tuberculosis. The assay can be described thus: Antimycobacterial activity against Mycobacterium tuberculosis H37Rv after 14 days. Format: functional. The conditions noted are these: 336 h.
The subject of assay [10] is Mycobacterium kansasii. The assay can be described thus: Antimycobacterial activity against Mycobacterium kansasii 235/80 after 14 days. The class given is functional. As to conditions: 235/80, 336 h.
Assay [11] deals with HepG2. Briefly: Cytotoxicity against human HepG2 cells assessed as reduction in cell viability by MTS assay. The class given is cell-based. The essentials: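 HepG2 human hepatocellular carcinoma cells (passage 2-4) were cultured in Eagle's MEM with 10% FBS, 1% L-glutamine and non-essential amino acids. Compounds were dissolved in DMSO and tested in triplicate at eight concentrations. Viability was read by colorimetric MTS tetrazolium reduction. Controls were 100% viability and 0% viability (10% DMSO). IC50 is the concentration reducing viability to 50% of control.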
(In general: Formazan colour is commonly taken as a measure of viable cells.)

Converted amounts (≈) assume the structure as drawn.

What is called MIC is the lowest concentration found to suppress growth. High values mean a need for much substance, low ones inhibition by little substance. What is called IC50 is the concentration that inhibits the measured activity by half.

`CCCCCCCNc1nnc(-c2ccncc2)o1`: the MIC in assay [1] was 500 µM (≈ 130 µg/mL); in assay [2] it was 500 µM (≈ 130 µg/mL); in assay [3], 500 µM (≈ 130 µg/mL); in [4], 125 µM (≈ 32.5 µg/mL); in assay [5], 500 µM (≈ 130 µg/mL); in assay [6], 250 µM (≈ 65.1 µg/mL). Also, the MIC in assay [7] came to 500 µM (≈ 130 µg/mL); in assay [8], 250 µM (≈ 65.1 µg/mL); in assay [9], 125 µM (≈ 32.5 µg/mL); in [10] it was 500 µM (≈ 130 µg/mL).
As for `CCCCCCCCCCCCCCCCCCNc1nnc(-c2ccncc2)o1`, the MIC in assay [1] is 500 µM (≈ 207 µg/mL); in [2], 500 µM (≈ 207 µg/mL); in [3], 500 µM (≈ 207 µg/mL); in assay [4], 250 µM (≈ 104 µg/mL); in assay [5], 500 µM (≈ 207 µg/mL); in assay [6], 250 µM (≈ 104 µg/mL). For the same compound, the MIC in assay [7] was found to be 250 µM (≈ 104 µg/mL); in assay [8], 250 µM (≈ 104 µg/mL); in assay [9], 125 µM (≈ 51.8 µg/mL); in [10] it was 250 µM (≈ 104 µg/mL).
Regarding `CCCCCCCCCNc1nnc(-c2ccncc2)o1`, the minimum inhibitory concentration (MIC) in assay [1] worked out at 125 µM (≈ 36 µg/mL); in assay [2], 250 µM (≈ 72.1 µg/mL); in assay [3], 250 µM (≈ 72.1 µg/mL); in assay [4], 62.5 µM (≈ 18 µg/mL); in [5], 125 µM (≈ 36 µg/mL); in assay [6] it was 125 µM (≈ 36 µg/mL). Moreover, the MIC in assay [7] is 250 µM (≈ 72.1 µg/mL); in [8], 125 µM (≈ 36 µg/mL); in [9] it was 62.5 µM (≈ 18 µg/mL); in [10], 250 µM (≈ 72.1 µg/mL). Moreover, the IC50 in assay [11] was more than 50 µM.
Take `CCCCCNc1nnc(-c2ccncc2)o1`: the minimum inhibitory concentration (MIC) in assay [1] was more than 1000 µM; in assay [2], 1000 µM (≈ 232 µg/mL); in assay [3] it was 1000 µM (≈ 232 µg/mL); in [4], 62.5 µM (≈ 14.5 µg/mL); in assay [5] it was more than 1000 µM; in assay [6], 500 µM (≈ 116 µg/mL). The MIC in assay [7] stood at 1000 µM (≈ 232 µg/mL); in [8] it was 500 µM (≈ 116 µg/mL); in assay [9] it was 62.5 µM (≈ 14.5 µg/mL); in assay [10] it was 1000 µM (≈ 232 µg/mL).
`CCCCCCCCCCNc1nnc(-c2ccncc2)o1`: the MIC in [1] stood at 62.5 µM (≈ 18.9 µg/mL); in [2], 16 µM (≈ 4.84 µg/mL); in assay [3] it was 16 µM (≈ 4.84 µg/mL); in assay [4], 16 µM (≈ 4.84 µg/mL); in assay [5], 32 µM (≈ 9.68 µg/mL); in [6] it was 16 µM (≈ 4.84 µg/mL). Also, the MIC in [7] was 16 µM (≈ 4.84 µg/mL); in [8] it was 8 µM (≈ 2.42 µg/mL); in assay [9] it was 16 µM (≈ 4.84 µg/mL); in assay [10] it was 16 µM (≈ 4.84 µg/mL). In assay [11], the IC50 is more than 50 µM.
Regarding `CCCCCCCCCCCCCCCCNC(=O)NNC(=O)c1ccncc1`, the MIC in assay [1] stood at 125 µM (≈ 50.6 µg/mL); in assay [2] it was 62.5 µM (≈ 25.3 µg/mL); in [3], 62.5 µM (≈ 25.3 µg/mL); in assay [4] it was 62.5 µM (≈ 25.3 µg/mL); in assay [5], 125 µM (≈ 50.6 µg/mL); in assay [6], 32 µM (≈ 12.9 µg/mL). For the same compound, the MIC was found to be 62.5 µM (≈ 25.3 µg/mL) in [7], 32 µM (≈ 12.9 µg/mL) in assay [8], 32 µM (≈ 12.9 µg/mL) in assay [9] and 62.5 µM (≈ 25.3 µg/mL) in assay [10]. Also, in assay [11], the IC50 was more than 50 µM.
On to `CCCNc1nnc(-c2ccncc2)o1`, for which the MIC in assay [1] is more than 1000 µM; in assay [2], 1000 µM (≈ 204 µg/mL); in assay [3], 1000 µM (≈ 204 µg/mL); in assay [4] it was 500 µM (≈ 102 µg/mL); in [5] it was more than 1000 µM; in assay [6] it was 1000 µM (≈ 204 µg/mL). Further, the MIC in [7] amounted to 1000 µM (≈ 204 µg/mL); in [8], 500 µM (≈ 102 µg/mL); in assay [9] it was 500 µM (≈ 102 µg/mL); in assay [10], 1000 µM (≈ 204 µg/mL).
Regarding `CCCCCCCCCCCCCCNC(=O)NNC(=O)c1ccncc1`, the MIC in assay [1] came out at 125 µM (≈ 47.1 µg/mL); in assay [2], 62.5 µM (≈ 23.5 µg/mL); in assay [3], 62.5 µM (≈ 23.5 µg/mL); in assay [4] it was 62.5 µM (≈ 23.5 µg/mL); in [5], 125 µM (≈ 47.1 µg/mL); in [6], 32 µM (≈ 12 µg/mL). The MIC was found to be 62.5 µM (≈ 23.5 µg/mL) in assay [7], 32 µM (≈ 12 µg/mL) in assay [8], 32 µM (≈ 12 µg/mL) in [9] and 62.5 µM (≈ 23.5 µg/mL) in [10]. In addition, the IC50 in assay [11] was more than 50 µM.
Turning to `CCCCNc1nnc(-c2ccncc2)o1`, the MIC in assay [1] is more than 1000 µM; in assay [2] it was 1000 µM (≈ 218 µg/mL); in assay [3] it was 1000 µM (≈ 218 µg/mL); in assay [4] it was 500 µM (≈ 109 µg/mL); in assay [5], more than 1000 µM; in assay [6], 1000 µM (≈ 218 µg/mL). Also, the MIC in assay [7] amounted to 1000 µM (≈ 218 µg/mL); in assay [8], 500 µM (≈ 109 µg/mL); in assay [9], 250 µM (≈ 54.6 µg/mL); in assay [10], 1000 µM (≈ 218 µg/mL).
Consider `CCCCCCCCNc1nnc(-c2ccncc2)o1`, for which the MIC in [1] amounted to 125 µM (≈ 34.3 µg/mL); in assay [2], 125 µM (≈ 34.3 µg/mL); in assay [3], 125 µM (≈ 34.3 µg/mL); in assay [4], 62.5 µM (≈ 17.1 µg/mL); in assay [5], 62.5 µM (≈ 17.1 µg/mL); in assay [6], 62.5 µM (≈ 17.1 µg/mL). Further, the MIC came out at 125 µM (≈ 34.3 µg/mL) in [7], 62.5 µM (≈ 17.1 µg/mL) in assay [8], 62.5 µM (≈ 17.1 µg/mL) in assay [9] and 125 µM (≈ 34.3 µg/mL) in assay [10].

(Values after ChEMBL document CHEMBL4152223 (Eur J Med Chem, 2018).)
